According to ChEMBL document CHEMBL4304834, “3-Amino-chromanes and Tetrahydroquinolines as Selective 5-HT2B, 5-HT7, or σ1 Receptor Ligands” (ACS Med Chem Lett, 2019):

Columns and labels:
[1] = molecular target: T1, 5-hydroxytryptamine receptor 3A (Homo sapiens, UniProt P46098); assay: Displacement of [3H]-GR65630 from human recombinant 5-HT3 receptor expressed in HEKT cells after 90 mins by microbeta scintillation counting method; format: cell-based
T1 sequence (P46098 whole entry): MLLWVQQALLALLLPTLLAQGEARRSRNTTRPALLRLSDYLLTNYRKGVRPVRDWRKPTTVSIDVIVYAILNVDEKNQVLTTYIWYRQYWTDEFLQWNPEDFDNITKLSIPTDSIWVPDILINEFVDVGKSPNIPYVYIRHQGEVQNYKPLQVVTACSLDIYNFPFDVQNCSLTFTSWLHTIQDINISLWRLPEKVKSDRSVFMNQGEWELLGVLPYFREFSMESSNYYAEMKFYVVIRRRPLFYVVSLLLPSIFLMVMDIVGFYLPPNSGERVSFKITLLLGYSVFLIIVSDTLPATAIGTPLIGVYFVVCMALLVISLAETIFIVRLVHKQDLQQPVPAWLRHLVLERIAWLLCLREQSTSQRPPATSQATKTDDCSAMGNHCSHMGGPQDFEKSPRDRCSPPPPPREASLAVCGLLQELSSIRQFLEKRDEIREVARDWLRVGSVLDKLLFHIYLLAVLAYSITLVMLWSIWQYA
How it was run: (§1)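 Radioligand binding run by the NIMH Psychoactive Drug Screening Program. […] Otherwise Ki comes from sigmoidal curve fits of triplicate measurements in a single experiment, or is averaged over repeated experiments each run in triplicate.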

[2] = molecular target: T2, Alpha-1B adrenergic receptor (Homo sapiens, UniProt P35368); assay: Displacement of [3H]-Prazosin from human recombinant adrenergic Alpha1B receptor expressed in HEKT cells after 90 mins by microbeta scintillation counting method; format: cell-based
T2 sequence (P35368 whole entry): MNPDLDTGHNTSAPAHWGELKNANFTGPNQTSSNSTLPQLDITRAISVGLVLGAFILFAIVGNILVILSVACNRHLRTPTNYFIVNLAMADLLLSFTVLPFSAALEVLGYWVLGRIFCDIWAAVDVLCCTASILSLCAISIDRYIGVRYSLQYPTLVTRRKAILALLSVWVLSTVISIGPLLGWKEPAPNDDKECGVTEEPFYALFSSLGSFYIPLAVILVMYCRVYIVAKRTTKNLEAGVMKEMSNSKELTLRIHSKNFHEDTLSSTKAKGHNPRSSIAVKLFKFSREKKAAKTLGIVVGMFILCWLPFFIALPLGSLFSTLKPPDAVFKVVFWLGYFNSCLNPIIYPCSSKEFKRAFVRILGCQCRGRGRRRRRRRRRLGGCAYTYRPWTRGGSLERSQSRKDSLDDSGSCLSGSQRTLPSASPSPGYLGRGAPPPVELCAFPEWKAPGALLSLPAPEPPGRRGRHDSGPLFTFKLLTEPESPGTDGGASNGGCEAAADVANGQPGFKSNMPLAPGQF
How it was run: (§2)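 Radioligand binding was run by the NIMH Psychoactive Drug Screening Program. Compounds were first screened at 10 μM. Those giving ≥50% binding were taken to full competition curves. Ki is reported as pKi from a sigmoidal curve fit of triplicate measurements in a single experiment; the error is the curve-fit error.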

[3] = molecular target: Sodium-dependent dopamine transporter (Homo sapiens, UniProt Q01959); assay: Displacement of [3H]-Win35428 from human recombinant DAT receptor expressed in stable HEK cells after 90 mins by microbeta scintillation counting method; format: cell-based; how it was run: as §2
Histamine H1 receptor = Histamine H1 receptor (Homo sapiens, UniProt P35367); assay: Displacement of [3H]-Pyrilamine from human recombinant histamine H1 receptor expressed in stable HEK cells after 90 mins by microbeta scintillation counting method; format: cell-based; how it was run: as §2
[4] = molecular target: T3, Muscarinic acetylcholine receptor M1 (Homo sapiens, UniProt P11229); assay: Displacement of [3H]-QNB/[3H]-NMS from human recombinant Muscarinic acetylcholine M1 receptor expressed in stable CHO cells after 90 mins by microbeta scintillation counting method; format: cell-based; how it was run: as §2
T3 sequence (P11229 whole entry): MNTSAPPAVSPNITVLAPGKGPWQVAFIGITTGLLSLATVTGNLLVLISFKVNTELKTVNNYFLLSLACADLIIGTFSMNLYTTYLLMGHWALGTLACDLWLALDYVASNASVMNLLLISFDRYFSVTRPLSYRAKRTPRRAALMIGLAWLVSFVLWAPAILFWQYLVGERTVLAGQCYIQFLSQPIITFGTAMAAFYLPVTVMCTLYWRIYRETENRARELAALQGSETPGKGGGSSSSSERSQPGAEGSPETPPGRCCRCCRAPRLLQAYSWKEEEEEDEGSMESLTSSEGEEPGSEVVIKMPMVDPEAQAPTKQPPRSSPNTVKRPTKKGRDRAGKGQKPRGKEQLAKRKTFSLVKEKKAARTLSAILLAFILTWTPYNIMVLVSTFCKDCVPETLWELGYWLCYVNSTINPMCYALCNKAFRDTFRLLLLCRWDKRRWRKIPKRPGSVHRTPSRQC

[5] = Displacement of [3H]-PK11195 from PBR receptor in rat brain after 90 mins by microbeta scintillation counting method; format: tissue-based
How it was run: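 Radioligand binding run by the NIMH Psychoactive Drug Screening Program. Otherwise Ki comes from sigmoidal curve fits of triplicate measurements in a single experiment, or is averaged over repeated experiments each run in triplicate.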

[6] = molecular target: 5-hydroxytryptamine receptor 6 (Homo sapiens, UniProt P50406); assay: Displacement of [3H]-LSD from human recombinant 5-HT6 receptor expressed in stable HEK cells at 10 uM after 90 mins by microbeta scintillation counting method relative to control; format: cell-based; how it was run: as §1
D(3) dopamine receptor = D(3) dopamine receptor (Homo sapiens, UniProt P35462); assay: Displacement of [3H]-N-methylspiperone from human recombinant dopamine D3 receptor expressed in HEKT cells at 10 uM after 90 mins by microbeta scintillation counting method relative to control; format: cell-based; how it was run: as §1
Histamine H4 receptor = Histamine H4 receptor (Homo sapiens, UniProt Q9H3N8); assay: Displacement of [3H]-Histamine from human recombinant histamine H4 receptor expressed in HEKT cells at 10 uM after 90 mins by microbeta scintillation counting method relative to control; format: cell-based; how it was run: as §1
Rattus norvegicus = species on record: Rattus norvegicus; assay: Displacement of [3H]-PK11195 from PBR receptor in rat brain at 10 uM incubated for 90 mins by microbeta scintillation counting method relative to control; format: tissue-based; how it was run: as §1
[7] = molecular target: Sigma intracellular receptor 2 (Homo sapiens, UniProt Q5BJF2); assay: Displacement of […] from human recombinant sigma2 receptor expressed in HEKT cells at 10 uM after 90 mins by microbeta scintillation counting method relative to control; format: cell-based; how it was run: as §1
Histamine H3 receptor = Histamine H3 receptor (Homo sapiens, UniProt Q9Y5N1); assay: Displacement of [3H]-alpha-methylhistamine from human recombinant histamine H3 receptor expressed in Flp-In HEK cells after 90 mins by microbeta scintillation counting method; format: cell-based; how it was run: as §2
Histamine H3 receptor, sequence (Q9Y5N1 whole entry): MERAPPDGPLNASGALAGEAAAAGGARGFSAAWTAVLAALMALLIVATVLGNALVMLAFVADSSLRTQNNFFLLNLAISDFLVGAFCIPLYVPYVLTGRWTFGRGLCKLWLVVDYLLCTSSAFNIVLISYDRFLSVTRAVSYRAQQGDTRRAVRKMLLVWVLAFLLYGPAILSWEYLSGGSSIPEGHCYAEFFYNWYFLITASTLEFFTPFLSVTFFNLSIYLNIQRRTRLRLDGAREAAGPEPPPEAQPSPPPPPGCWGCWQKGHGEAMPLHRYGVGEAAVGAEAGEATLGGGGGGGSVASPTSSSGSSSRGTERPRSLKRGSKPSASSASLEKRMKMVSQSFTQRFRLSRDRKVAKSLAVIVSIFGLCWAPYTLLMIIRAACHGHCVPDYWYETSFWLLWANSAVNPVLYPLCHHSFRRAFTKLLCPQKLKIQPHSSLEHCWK

Histamine H4 receptor, sequence (Q9H3N8 whole entry): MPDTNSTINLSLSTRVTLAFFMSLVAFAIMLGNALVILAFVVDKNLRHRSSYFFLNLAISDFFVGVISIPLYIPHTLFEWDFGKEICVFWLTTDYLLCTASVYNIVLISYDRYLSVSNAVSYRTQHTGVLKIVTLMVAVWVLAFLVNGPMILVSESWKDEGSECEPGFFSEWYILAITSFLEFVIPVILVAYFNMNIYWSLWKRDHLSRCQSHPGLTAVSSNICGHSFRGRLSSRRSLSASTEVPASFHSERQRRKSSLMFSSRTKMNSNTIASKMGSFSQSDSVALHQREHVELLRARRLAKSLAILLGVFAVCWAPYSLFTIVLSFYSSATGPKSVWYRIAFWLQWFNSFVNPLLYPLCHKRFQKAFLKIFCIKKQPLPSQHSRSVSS
Histamine H1 receptor, sequence (P35367 whole entry): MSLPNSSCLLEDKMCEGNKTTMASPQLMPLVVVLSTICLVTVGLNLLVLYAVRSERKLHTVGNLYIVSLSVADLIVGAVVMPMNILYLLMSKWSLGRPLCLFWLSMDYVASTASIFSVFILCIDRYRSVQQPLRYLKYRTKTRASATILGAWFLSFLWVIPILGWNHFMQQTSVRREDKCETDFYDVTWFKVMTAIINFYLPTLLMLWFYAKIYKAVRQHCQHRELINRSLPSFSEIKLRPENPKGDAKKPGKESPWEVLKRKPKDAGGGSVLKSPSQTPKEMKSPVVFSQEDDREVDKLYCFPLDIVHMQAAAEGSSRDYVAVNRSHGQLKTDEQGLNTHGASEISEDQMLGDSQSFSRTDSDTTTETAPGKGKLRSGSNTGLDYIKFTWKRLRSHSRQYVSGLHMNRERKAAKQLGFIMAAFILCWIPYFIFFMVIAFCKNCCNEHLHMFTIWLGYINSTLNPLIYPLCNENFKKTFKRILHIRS
Sodium-dependent dopamine transporter, sequence (Q01959 whole entry): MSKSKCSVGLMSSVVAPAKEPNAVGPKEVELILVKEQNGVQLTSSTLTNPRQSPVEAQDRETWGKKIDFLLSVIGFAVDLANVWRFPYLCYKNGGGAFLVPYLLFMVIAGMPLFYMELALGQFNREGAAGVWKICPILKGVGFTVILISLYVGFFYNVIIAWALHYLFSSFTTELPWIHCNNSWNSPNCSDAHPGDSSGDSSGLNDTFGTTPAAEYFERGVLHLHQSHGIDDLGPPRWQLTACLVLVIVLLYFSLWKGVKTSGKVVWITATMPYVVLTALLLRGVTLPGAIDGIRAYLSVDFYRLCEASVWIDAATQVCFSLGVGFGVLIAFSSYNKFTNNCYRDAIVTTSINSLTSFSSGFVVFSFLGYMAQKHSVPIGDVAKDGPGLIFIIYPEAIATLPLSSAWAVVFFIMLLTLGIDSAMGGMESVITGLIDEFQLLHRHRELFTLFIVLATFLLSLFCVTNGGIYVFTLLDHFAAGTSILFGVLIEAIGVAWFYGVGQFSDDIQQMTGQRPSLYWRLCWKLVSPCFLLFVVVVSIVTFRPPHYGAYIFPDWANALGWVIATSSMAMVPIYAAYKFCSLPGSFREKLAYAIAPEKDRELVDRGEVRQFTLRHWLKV
Sigma intracellular receptor 2, sequence (Q5BJF2 whole entry): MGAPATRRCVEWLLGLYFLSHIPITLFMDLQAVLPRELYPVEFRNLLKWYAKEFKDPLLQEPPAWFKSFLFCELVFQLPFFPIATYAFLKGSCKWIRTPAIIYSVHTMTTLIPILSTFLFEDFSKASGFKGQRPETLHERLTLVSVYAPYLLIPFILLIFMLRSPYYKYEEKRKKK
5-hydroxytryptamine receptor 6, sequence (P50406 whole entry): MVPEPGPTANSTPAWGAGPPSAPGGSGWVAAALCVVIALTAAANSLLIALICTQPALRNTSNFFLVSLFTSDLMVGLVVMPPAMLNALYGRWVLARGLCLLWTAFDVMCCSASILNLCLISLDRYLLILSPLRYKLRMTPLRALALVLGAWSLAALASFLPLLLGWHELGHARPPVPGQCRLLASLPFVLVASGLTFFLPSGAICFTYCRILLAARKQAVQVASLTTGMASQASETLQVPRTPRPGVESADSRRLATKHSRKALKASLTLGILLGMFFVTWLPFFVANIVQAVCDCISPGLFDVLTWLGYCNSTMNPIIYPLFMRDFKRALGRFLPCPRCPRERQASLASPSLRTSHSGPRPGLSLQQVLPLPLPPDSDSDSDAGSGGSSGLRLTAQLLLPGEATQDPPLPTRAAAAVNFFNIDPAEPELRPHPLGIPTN
D(3) dopamine receptor, sequence (P35462 whole entry): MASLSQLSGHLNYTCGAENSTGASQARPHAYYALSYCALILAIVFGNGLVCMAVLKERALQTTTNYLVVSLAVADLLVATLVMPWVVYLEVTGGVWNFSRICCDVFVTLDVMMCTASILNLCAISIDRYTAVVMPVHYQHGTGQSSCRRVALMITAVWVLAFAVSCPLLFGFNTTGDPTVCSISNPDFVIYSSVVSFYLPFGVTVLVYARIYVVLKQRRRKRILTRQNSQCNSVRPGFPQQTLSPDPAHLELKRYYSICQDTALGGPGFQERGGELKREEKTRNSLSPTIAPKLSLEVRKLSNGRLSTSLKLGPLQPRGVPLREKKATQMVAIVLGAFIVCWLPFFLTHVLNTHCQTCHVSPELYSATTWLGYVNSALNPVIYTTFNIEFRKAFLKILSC

SMILES | Ki [1] [µM] | Ki [2] [µM] | Ki [3] [µM] | Ki (Histamine H1 receptor) [µM] | Ki [4] [µM] | pKi [5] | inhibition [6] [%] | inhibition (D(3) dopamine receptor) [%] | inhibition (Histamine H4 receptor) [%] | inhibition (Rattus norvegicus) [%] | inhibition [7] [%] | Ki (Histamine H3 receptor) [µM]
COc1cc(OC)c2c(c1)OC[C@@]1(C)NCC[C@@H]21 (racemic) | > 10 | > 10 | > 10 | > 10 | > 10 | < 5 | < 50 | < 50 | < 50 | < 50 | < 50 | 
C[C@@]12CN(c3ccccc3)c3ccccc3[C@@H]1CCN2 (racemic) | > 10 | > 10 | > 10 | > 10 | > 10 |  |  |  |  |  |  | 
CC[C@H]1c2cc(OC)ccc2CC[C@@]1(C)N (racemic) | > 10 | > 10 | 5.01 | 3.16 | > 10 | < 5 | < 50 | < 50 | < 50 | < 50 | < 50 | > 10
CC[C@H]1c2cc(C)ccc2OC[C@@]1(C)N (racemic) | > 10 | > 10 | > 10 | > 10 | > 10 | < 5 | < 50 | < 50 | < 50 | < 50 | < 50 | > 10
CC[C@H]1c2ccccc2N(c2ccccc2)C[C@@]1(C)N (racemic) | > 10 | > 10 | 3.16 | > 10 | > 10 |  |  |  |  |  |  | 3.98
